Assay results as given in ChEMBL document CHEMBL4732114, “Design and structural optimization of novel 2H-benzo[h]chromene derivatives that target AcrB and reverse bacterial multidrug resistance” (Eur J Med Chem, 2021).
Converted amounts (≈) assume the structure as drawn.

Assays:
[1] = biological target: T1, Multidrug efflux pump subunit AcrB (Escherichia coli (strain K12)) (UniProt P31224); experiment: Inhibition of AcrB in multidrug-resistant Escherichia coli BW25113 assessed as potentiation of erythromycin-induced antibacterial activity by measuring erythromycin MIC at 8 ug/ml by checkerboard titration method (reference value: 64 ug/ml); details: dose 8.0 µg/ml
T1 sequence (whole entry): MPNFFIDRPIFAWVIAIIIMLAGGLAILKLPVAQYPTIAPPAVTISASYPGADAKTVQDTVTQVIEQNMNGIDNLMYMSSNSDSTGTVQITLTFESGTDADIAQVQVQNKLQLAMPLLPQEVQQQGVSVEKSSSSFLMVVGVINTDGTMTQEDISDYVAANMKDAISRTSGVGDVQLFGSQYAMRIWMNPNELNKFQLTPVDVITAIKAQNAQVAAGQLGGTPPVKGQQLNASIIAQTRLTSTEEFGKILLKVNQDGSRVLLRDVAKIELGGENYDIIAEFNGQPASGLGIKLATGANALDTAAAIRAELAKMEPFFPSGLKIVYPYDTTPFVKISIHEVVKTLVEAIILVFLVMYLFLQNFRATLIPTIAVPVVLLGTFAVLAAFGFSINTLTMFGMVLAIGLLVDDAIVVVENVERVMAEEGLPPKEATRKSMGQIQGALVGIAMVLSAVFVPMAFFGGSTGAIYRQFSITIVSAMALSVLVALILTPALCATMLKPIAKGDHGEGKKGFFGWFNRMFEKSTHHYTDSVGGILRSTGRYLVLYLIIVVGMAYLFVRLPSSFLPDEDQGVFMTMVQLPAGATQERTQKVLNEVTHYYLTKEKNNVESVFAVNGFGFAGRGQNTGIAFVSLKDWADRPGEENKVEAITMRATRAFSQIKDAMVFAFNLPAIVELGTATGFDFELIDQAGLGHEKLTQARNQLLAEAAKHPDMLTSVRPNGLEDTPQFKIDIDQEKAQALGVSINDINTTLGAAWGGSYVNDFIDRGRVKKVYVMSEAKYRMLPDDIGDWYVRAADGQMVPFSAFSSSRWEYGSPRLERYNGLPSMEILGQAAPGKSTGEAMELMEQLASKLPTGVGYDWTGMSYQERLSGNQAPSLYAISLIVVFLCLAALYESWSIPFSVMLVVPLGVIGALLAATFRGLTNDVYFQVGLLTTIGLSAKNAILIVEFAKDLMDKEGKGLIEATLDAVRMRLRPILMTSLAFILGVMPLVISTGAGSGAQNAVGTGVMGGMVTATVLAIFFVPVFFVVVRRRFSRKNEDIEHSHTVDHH

[2] = Toxicity in multidrug-resistant Escherichia coli BW25113 harboring AcrB deletion mutant assessed as growth inhibition by two-fold broth dilution method
[3] = biological target: T1, Multidrug efflux pump subunit AcrB (Escherichia coli (strain K12)); experiment: Inhibition of AcrB in multidrug-resistant Escherichia coli BW25113 assessed as potentiation of chloramphenicol-induced antibacterial activity by measuring chloramphenicol MIC at 32 ug/ml by checkerboard titration method (reference value: 8 ug/ml); details: dose 32.0 µg/ml
[4] = biological target: T1, Multidrug efflux pump subunit AcrB (Escherichia coli (strain K12)); experiment: Inhibition of AcrB in multidrug-resistant Escherichia coli BW25113 assessed as potentiation of chloramphenicol-induced antibacterial activity by measuring chloramphenicol MIC at 64 ug/ml by checkerboard titration method (reference value: 8 ug/ml); details: dose 64.0 µg/ml
[5] = biological target: T1, Multidrug efflux pump subunit AcrB (Escherichia coli (strain K12)); experiment: Inhibition of AcrB in multidrug-resistant Escherichia coli BW25113 assessed as potentiation of chloramphenicol-induced antibacterial activity by measuring chloramphenicol MIC at 128 ug/ml by checkerboard titration method (reference value: 8 ug/ml); details: dose 128.0 µg/ml
[6] = biological target: T1, Multidrug efflux pump subunit AcrB (Escherichia coli (strain K12)); experiment: Inhibition of AcrB in multidrug-resistant Escherichia coli BW25113 assessed as potentiation of erythromycin-induced antibacterial activity by measuring erythromycin MIC at 32 ug/ml by checkerboard titration method (reference value: 64 ug/ml); details: dose 32.0 µg/ml
[7] = biological target: T1, Multidrug efflux pump subunit AcrB (Escherichia coli (strain K12)); experiment: Inhibition of AcrB in multidrug-resistant Escherichia coli BW25113 assessed as potentiation of erythromycin-induced antibacterial activity by measuring erythromycin MIC at 64 ug/ml by checkerboard titration method (reference value: 64 ug/ml); details: dose 64.0 µg/ml
[8] = biological target: T1, Multidrug efflux pump subunit AcrB (Escherichia coli (strain K12)); experiment: Inhibition of AcrB in multidrug-resistant Escherichia coli BW25113 assessed as potentiation of levofloxacin-induced antibacterial activity by measuring levofloxacin MIC at 8 ug/ml by checkerboard titration method (reference value: 0.06 ug/ml); details: dose 8.0 µg/ml
[9] = biological target: T1, Multidrug efflux pump subunit AcrB (Escherichia coli (strain K12)); experiment: Inhibition of AcrB in multidrug-resistant Escherichia coli BW25113 assessed as potentiation of levofloxacin-induced antibacterial activity by measuring levofloxacin MIC at 16 ug/ml by checkerboard titration method (reference value: 0.06 ug/ml); details: dose 16.0 µg/ml
[10] = biological target: T1, Multidrug efflux pump subunit AcrB (Escherichia coli (strain K12)); experiment: Inhibition of AcrB in multidrug-resistant Escherichia coli BW25113 assessed as potentiation of levofloxacin-induced antibacterial activity by measuring levofloxacin MIC at 64 ug/ml by checkerboard titration method (reference value: 0.06 ug/ml); details: dose 64.0 µg/ml
Cell membrane [11] = experiment: Induction of inner membrane permeabilization in wild type Escherichia coli BW25113 assessed as perturbation of proton motive force at 32 ug/ml measured after 10 mins in presence of CCCP and glucose by Di0C2(3) probe based fluorescence assay; details: escherichia coli bw25113, 10 min, dose 32 µg/ml
Outline: (§1)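 Cell suspensions were left untreated or exposed to 8-128 µg/mL compound for 10 min. DiOC₂(3) was then added and fluorescence followed to a plateau. Cells were re-energized with 0.5% glucose, and the rise in fluorescence was read as membrane-potential build-up. CCCP was added last to dissipate the potential.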

[12] = biological target: T1, Multidrug efflux pump subunit AcrB (Escherichia coli (strain K12)); details: Escherichia coli BW25113; dose 8.0 µg/ml
[13] = biological target: T1, Multidrug efflux pump subunit AcrB (Escherichia coli (strain K12)); details: Escherichia coli BW25113; dose 32.0 µg/ml
[14] = biological target: T1, Multidrug efflux pump subunit AcrB (Escherichia coli (strain K12)); details: Escherichia coli BW25113; dose 64.0 µg/ml
Cell membrane [15] = experiment: Induction of inner membrane permeabilization in wild type Escherichia coli BW25113 assessed as perturbation of proton motive force at 128 ug/ml measured after 10 mins in presence of CCCP and glucose by Di0C2(3) probe based fluorescence assay; details: escherichia coli bw25113, 10 min, dose 128 µg/ml; outline: as §1

| Structure (SMILES) | MIC [1] [µg/mL] | MIC [2] [µg/mL] | MIC [3] [µg/mL] | MIC [4] [µg/mL] | MIC [5] [µg/mL] | MIC [6] [µg/mL] | MIC [7] [µg/mL] | MIC [8] [µg/mL] | MIC [9] [µg/mL] | MIC [10] [µg/mL] | Activity (Cell membrane [11]) | MIC [12] [µg/mL] | MIC [13] [µg/mL] | MIC [14] [µg/mL] | Activity (Cell membrane [15]) |
| --- | --- | --- | --- | --- | --- | --- | --- | --- | --- | --- | --- | --- | --- | --- | --- |
| CC1(C)CCc2c(C(=O)O)cc3c(OCc4ccccc4)cccc3c2O1 | 64 | > 128 | 8 | 4 | 1 | 64 | 64 | 0.06 | 0.06 | 0.01 | Active | 16 (≈ 44.1 µM) | 16 (≈ 44.1 µM) | 16 (≈ 44.1 µM) |  |
| CC1CN(C(=O)c2cc3c(OCc4ccc(Br)cc4)cccc3c3c2CCC(C)(C)O3)CC(C)O1 (stereo unspecified) | 64 | > 128 | 8 | 8 | 8 | 64 | 64 | 0.06 | 0.06 | 0.06 |  | 16 (≈ 29.7 µM) | 16 (≈ 29.7 µM) | 16 (≈ 29.7 µM) | Not Active |
| CC1(C)CCc2c(Cn3cnnn3)cc3c(OCc4ccccc4)cccc3c2O1 | 64 | > 128 | 8 | 4 | 4 | 64 | 64 | 0.06 | 0.06 | 0.06 |  | 16 (≈ 40 µM) | 16 (≈ 40 µM) | 16 (≈ 40 µM) | Not Active |
| CC1(C)CCc2c(Cn3cnnn3)cc3c(OCc4ccc([N+](=O)[O-])cc4)cccc3c2O1 | 64 | > 128 | 8 | 8 | 8 | 64 | 64 | 0.06 | 0.06 | 0.06 |  | 16 (≈ 35.9 µM) | 16 (≈ 35.9 µM) | 16 (≈ 35.9 µM) | Not Active |
| CC(C)NCCOc1ccc2c(c1)OC(C)(C)CC2=O | 64 | > 128 | 8 | 8 | 8 | 64 | 64 | 0.03 | 0.03 | 0.03 |  | 16 (≈ 57.7 µM) | 16 (≈ 57.7 µM) | 16 (≈ 57.7 µM) |  |
| CC1(C)CCc2c(-c3nnco3)cc3c(OCc4ccc([N+](=O)[O-])cc4)cccc3c2O1 | 64 | > 128 | 8 | 8 | 4 | 64 | 32 | 0.06 | 0.06 | 0.06 |  | 16 (≈ 37.1 µM) | 16 (≈ 37.1 µM) | 16 (≈ 37.1 µM) | Not Active |
| CC1(C)CC(=O)c2ccc(OCC(=O)Nc3ccc(C#N)c(C(F)(F)F)c3)cc2O1 | 64 | > 128 | 8 | 4 |  | 64 | 64 | 0.06 | 0.06 | 0.06 | Not Active | 16 (≈ 38.2 µM) | 16 (≈ 38.2 µM) | 16 (≈ 38.2 µM) |  |
| CC1(C)CC(=O)c2ccc(OCCNC3CCCC3)cc2O1 | 64 | > 128 | 8 | 8 | 8 | 64 | 64 | 0.06 | 0.06 | 0.03 | Not Active | 16 (≈ 52.7 µM) | 16 (≈ 52.7 µM) | 16 (≈ 52.7 µM) |  |
| CC1CN(C(=O)c2cc3c(OCc4c(Cl)cccc4Cl)cccc3c3c2CCC(C)(C)O3)CC(C)O1 (stereo unspecified) | 64 |  | 8 | 8 | 8 | 64 | 64 | 0.03 | 0.03 | 0.03 |  | 16 (≈ 30.3 µM) | 16 (≈ 30.3 µM) | 16 (≈ 30.3 µM) |  |
| C=CC(=O)Nc1ccc(COc2cccc3c4c(c(C(=O)N5CCOCC5)cc23)CCC(C)(C)O4)cc1 | 16 | > 128 | 4 | 4 | 2 | 16 | 16 | 0.06 | 0.06 | 0.06 |  | 16 (≈ 32 µM) | 16 (≈ 32 µM) | 16 (≈ 32 µM) | Not Active |
| CC1(C)CCc2c(Cn3cnnn3)cc3c(OCc4ccc(OC(F)(F)F)cc4)cccc3c2O1 | 64 | > 128 | 8 | 8 | 4 | 64 | 64 | 0.06 | 0.06 | 0.06 |  | 16 (≈ 33 µM) | 16 (≈ 33 µM) | 16 (≈ 33 µM) | Not Active |
| CC1(C)CCc2c(C(=O)N3CCOCC3)cc3c(OCc4ccccc4)cccc3c2O1 | 64 | > 128 | 4 | 4 | 4 | 64 | 16 | 0.03 | 0.03 | 0.03 |  | 16 (≈ 37.1 µM) | 16 (≈ 37.1 µM) | 16 (≈ 37.1 µM) |  |
| CNC(=O)c1ccc(COc2cccc3c4c(c(Cn5cnnn5)cc23)CCC(C)(C)O4)cc1 | 64 | > 128 | 8 | 4 | 4 | 64 | 64 | 0.06 | 0.06 | 0.06 |  | 16 (≈ 35 µM) | 16 (≈ 35 µM) | 16 (≈ 35 µM) | Not Active |
| COc1cccc(COc2cccc3c4c(c(-c5nnco5)cc23)CCC(C)(C)O4)c1 | 64 | > 128 | 8 | 8 | 8 | 64 | 64 | 0.06 | 0.06 | 0.06 |  | 16 (≈ 38.4 µM) | 16 (≈ 38.4 µM) | 16 (≈ 38.4 µM) | Not Active |
